Entries after “also recorded” stand apart in the source; their conditions may differ. Read-outs that look alike come from different tables or passages of the source.
Tests used:
[1] = tested on: T2DM mice; format: in vivo; details: for Serum TC / Serum TG / Body weight / Effect on serum TC and TG: T2DM mice; for Serum TC / Serum TG: 200 mg/kg oral once per day, mean ± SD (n=8–10); for Body weight: 200 mg/kg oral once a day for 8 weeks; for Effect on serum TC and TG: 200 mg/kg oral, 8 weeks
How it was run: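 Male Kunming mice (8 weeks, 18–22 g) fed high-fat diet (20% sucrose, 10% lard, 2.5% cholesterol, 1% sodium cholate, 66.5% chow) for 4 weeks. After an 8 h fast, STZ 35 mg/kg i.p. in citrate-buffered saline pH 4.4, daily for 1 week. Test compound by oral gavage daily for 8 weeks, DMSO stock diluted in 0.9% saline; saline vehicle. Weekly 8-h-fasted tail-vein glucose (glucometer) and body weight; serum TG/TC by kits.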

[2] = molecular target: T1, SHP1 (Homo sapiens, UniProt P29350); test: PTP selectivity panel; format: biochemical
T1 sequence (P29350 244-515 limits assumed): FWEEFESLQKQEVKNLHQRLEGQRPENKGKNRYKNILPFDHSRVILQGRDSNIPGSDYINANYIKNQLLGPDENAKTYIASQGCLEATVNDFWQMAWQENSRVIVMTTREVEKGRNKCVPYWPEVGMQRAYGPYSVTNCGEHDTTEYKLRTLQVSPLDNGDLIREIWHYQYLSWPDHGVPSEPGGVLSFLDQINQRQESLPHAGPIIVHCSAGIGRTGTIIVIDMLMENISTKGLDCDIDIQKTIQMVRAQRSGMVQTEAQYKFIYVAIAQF
How it was run: (§1)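 Recombinant catalytic domains in pH 7.0 buffer (50 mmol/L MOPS, 100 mmol/L NaCl, 1 mmol/L EDTA, 1 mmol/L DTT, 1 mg/mL BSA). Enzyme preincubated with test compound 5 min at 37 °C. Then pNPP (100 mmol/L stock) added, 10 min at 37 °C. Stopped with NaHCO3; p-nitrophenol read at 405 nm. IC50 by fitting concentration–inhibition curves; triplicate points.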

[3] = molecular target: T2, SHP2 (Homo sapiens, UniProt Q06124); test: PTP selectivity panel; format: biochemical
T2 sequence (Q06124 247-517 limits assumed): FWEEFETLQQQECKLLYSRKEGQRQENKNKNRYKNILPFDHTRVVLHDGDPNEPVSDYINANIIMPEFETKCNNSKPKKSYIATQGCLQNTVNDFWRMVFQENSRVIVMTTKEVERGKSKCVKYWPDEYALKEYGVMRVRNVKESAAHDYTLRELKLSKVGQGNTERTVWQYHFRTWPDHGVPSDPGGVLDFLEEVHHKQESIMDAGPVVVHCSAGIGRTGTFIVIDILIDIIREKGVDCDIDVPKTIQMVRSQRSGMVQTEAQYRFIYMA
How it was run: as §1

[4] = molecular target: T3, PTP1B (Homo sapiens, UniProt P18031); test: PTP1B inhibition measurement; format: biochemical
T3 sequence (P18031 3-277 limits assumed): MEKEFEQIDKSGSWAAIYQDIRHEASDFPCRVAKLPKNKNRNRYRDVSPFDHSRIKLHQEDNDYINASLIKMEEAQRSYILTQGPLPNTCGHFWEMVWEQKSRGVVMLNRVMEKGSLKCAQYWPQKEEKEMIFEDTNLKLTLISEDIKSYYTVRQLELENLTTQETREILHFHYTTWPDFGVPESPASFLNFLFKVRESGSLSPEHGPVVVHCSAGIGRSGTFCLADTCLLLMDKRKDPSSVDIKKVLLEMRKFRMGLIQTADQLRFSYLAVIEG
How it was run: as §1

[5] = tested on: murine and human adipocytes; details: ref Alonso-Castroa et al [20]; cited from earlier work
[6] = molecular target: T4, HePTP (Homo sapiens, UniProt P35236); test: PTP selectivity panel; format: biochemical
T4 sequence (P35236 97-350 limits assumed): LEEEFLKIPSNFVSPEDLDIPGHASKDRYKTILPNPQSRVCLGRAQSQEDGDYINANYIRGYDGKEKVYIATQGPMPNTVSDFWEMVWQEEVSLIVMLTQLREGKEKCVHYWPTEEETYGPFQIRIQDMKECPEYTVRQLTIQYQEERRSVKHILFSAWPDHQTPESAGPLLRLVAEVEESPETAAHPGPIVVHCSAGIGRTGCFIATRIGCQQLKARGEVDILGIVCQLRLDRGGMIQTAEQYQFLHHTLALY
How it was run: as §1

[7] = tested on: L6 myotubes; details: ref Choi et al [19]; cited from earlier work
[8] = tested on: insulin signaling (IRβ, AKT, ERK1/2, phosphotyrosine) in adipose tissue, skeletal muscle, and liver; test: Western blot of insulin signaling in tissues of T2DM mice; format: in vivo; details: 200 mg/kg, 8 weeks
How it was run: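 After 8 weeks of dosing, subcutaneous adipose, skeletal muscle and liver were snap-frozen and homogenised in SDS sample buffer lacking bromophenol blue, then spun 12,000 × g, 20 min, 4 °C. 20 µg protein run on 8–10% SDS-PAGE. Membranes blocked 2 h in 3% BSA/TBST; primaries overnight at 4 °C, HRP secondaries 2 h. ECL and densitometry; phospho normalised to total, normal mice = 100%; n=3.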

[9] = molecular target: T5, TCPTP (Homo sapiens, UniProt P17706); test: PTP selectivity panel; format: biochemical
T5 sequence (P17706 5-275 limits assumed): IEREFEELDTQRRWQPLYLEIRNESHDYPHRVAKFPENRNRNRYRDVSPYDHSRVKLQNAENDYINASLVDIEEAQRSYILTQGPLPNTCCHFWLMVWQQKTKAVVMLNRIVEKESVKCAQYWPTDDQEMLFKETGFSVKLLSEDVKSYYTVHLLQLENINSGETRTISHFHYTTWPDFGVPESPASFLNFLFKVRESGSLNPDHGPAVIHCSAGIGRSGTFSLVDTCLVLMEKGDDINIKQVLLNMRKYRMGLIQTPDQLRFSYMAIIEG
How it was run: as §1

[10] = tested on: insulin signaling (IRβ, AKT, ERK1/2, GLUT4, phosphotyrosine) in C2C12 myotubes; test: Western blot of insulin signaling in insulin-stimulated C2C12 myotubes; format: cell-based
How it was run: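 C2C12 myoblasts at 75% confluence were differentiated in DMEM with 2% horse serum for 4–6 days. Myotubes were pretreated 1 h with test compound (in DMSO), then given 10 nM insulin for 10 min. Whole-cell lysates and plasma-membrane fractions were blotted (10% SDS-PAGE) for phospho/total IRβ, AKT, ERK1/2, GLUT4, phosphotyrosine and actin; ECL detection. Phospho normalised to total, expressed as fold of insulin alone; n=3.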

[11] = tested on: C2C12 cells; test: MTT cytotoxicity assay; format: cell-based; details: 24 hours
How it was run: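 C2C12 cells were grown in DMEM with 10% FBS at 37 °C, 5% CO2, seeded in 96-well plates and exposed to test compound for 24 h. MTT (5 mg/mL stock) was added for 4 h at 37 °C. Formazan was dissolved in DMSO and read at 490 nm. Viability is relative to untreated control (100%). Six wells per treatment; three independent experiments.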

[12] = tested on: PTP1B−/− mice; test: Honokiol treatment of PTP1B gene knockout mice; format: in vivo; details: pre-experiments, Figure S2
[13] = tested on: PPAR-γ; details: in vitro; ref Atanasov et al [18]; cited from earlier work
[14] = honokiol 0 to 30 µM 1 hour, then 10 nM insulin 10 minutes

SMILES: CN(C)C(=N)N=C(N)N [Metformin, reference compound]
- Serum TC ([1]; 0 week): 3.70 ± 0.31 mmol/L
- Serum TG ([1]; 0 week): 0.54 ± 0.02 mmol/L
- Serum TC ([1]; 8 week): 3.57 ± 0.11 mmol/L
- Serum TG ([1]; 8 week): 0.49 ± 0.04 mmol/L
- Body weight [1]: stable body weight
- Effect on serum TC and TG [1]: no significant difference

SMILES: C=CCc1ccc(O)c(-c2ccc(O)c(CC=C)c2)c1 [Honokiol]
- IC50 [2]: 763.2 ± 5.49 µM
- Selectivity on PTP1B over SHP1 ([2]; from IC50 values): ~ 12 fold
- IC50 [3]: 785.5 ± 6.83 µM
- Selectivity on PTP1B over SHP2 ([3]; from IC50 values): ~ 12 fold
- Ki [4]: 6.67 µM
- Inhibition type on PTP1B ([4]; Lineweaver–Burk plot, 1/v versus 1/[pNPP]): reversible competitive inhibitory activity; also recorded: competing with the substrate for the enzyme active site
- Glucose uptake [5]: stimulates glucose uptake
- IC50 [6]: 890 ± 9.46 µM
- Selectivity on PTP1B over HePTP ([6]; from IC50 values): ~ 14 fold
- Glucose uptake [7]: stimulates glucose uptake
- Serine phosphorylation of AKT in adipose tissue, skeletal muscle, and liver [8]: enhanced
- Tyrosine phosphorylation of ERK in adipose tissue, skeletal muscle, and liver [8]: enhanced
- Serum TC ([1]; 0 week): 3.62 ± 0.15 mmol/L
- Serum TG ([1]; 0 week): 0.51 ± 0.03 mmol/L
- Serum TC ([1]; 8 week): 3.67 ± 0.16 mmol/L
- Serum TG ([1]; 8 week): 0.48 ± 0.03 mmol/L
- Body weight [1]: decreased at early treatment and then gradually increased
- Effect on serum TC and TG [1]: does not affect TC and TG
- Macroscopic organ toxicity ([1]; brain, heart, kidneys, liver, spleen, stomach, large and small intestine, and lungs): no macroscopic toxicity
- Dose with the most significant hypoglycemic effects (pre-experiments) ([1]; series 10, 50, 100, 150, 200, 250, and 300 mg/kg, data not shown): 200 mg/kg
- IC50 [9]: 604.4 ± 4.89 µM
- Selectivity on PTP1B over TCPTP ([9]; from IC50 values): approximately ninefold
- Tyrosine phosphorylations of cellular proteins [10]: enhanced
- Insulin-induced GLUT4 level in the plasma membrane fraction ([10]; GLUT4 in whole cell lysates not altered): dose-dependently increased
- Insulin-stimulated tyrosine phosphorylation of ERK [10, 14]: enhances
- Insulin-stimulated tyrosine phosphorylation of IRβ [10, 14]: largely enhanced
- Serine phosphorylation of AKT [10, 14]: enhances
- Maximum concentration without cytotoxicity [11]: 40 µM
- Blood glucose in PTP1B−/− mice [12]: cannot affect; also recorded: No hypoglycemic potency
- Body weight in PTP1B−/− mice [12]: No potency of honokiol on the amelioration of body weight
- PPAR-γ activation [13]: novel nonadipogenic partial PPAR-γ activator
